Screening data from PubChem BioAssay.
b-catenin transl: modulators of beta-catenin nuclear translocation, primary screen, imaging, HeLa cells, immunofluorescence, high-content; nuclear translocation activity, % at 5 µM; actives 0.3% (n = 190,000); AID 1665, 2009;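 active means nuclear translocation activity above 50% at 5 µM, with a well cell count of 50 or more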;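 further: per-cell ratio of nuclear to cytoplasmic median beta-catenin stain intensity; plate controls were DMSO negative control for no effect and GSK-3 inhibitor IX positive control for full effect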
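Test system: HeLa cells, endogenous beta-catenin; Compound: single 5 µM dose plus 0.02–20 µM confirmation series; Times: compound exposure 24 h at 37°C; Signal: fluorescence imaging of beta-catenin antibody stain plus DAPI; Read-out: % activation, nuclear-to-cytoplasmic median beta-catenin signal ratio per cell.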
Wee1 stabilizer: Wee1 degradation inhibitors, primary screen, cell-based, HeLa, Wee1K328M-luciferase, luminescence; Wee1-like protein kinase (Homo sapiens), P30291; HeLa Luc-Wee1K328M stability; 100% = proteasome inhibitor MG132 effect; reporter increase, % at 5 µM; actives 1.2% (n = 220,000);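 active means activation above the mean of all tested compounds plus 3 SD, set per screening run, cut at about 8.8% in these data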;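 further: cells exposed to compound for 20 h before luminescence read; 0% = DMSO alone and 100% = MG132 at 30 µM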
Target sequence (P30291 whole entry K328M): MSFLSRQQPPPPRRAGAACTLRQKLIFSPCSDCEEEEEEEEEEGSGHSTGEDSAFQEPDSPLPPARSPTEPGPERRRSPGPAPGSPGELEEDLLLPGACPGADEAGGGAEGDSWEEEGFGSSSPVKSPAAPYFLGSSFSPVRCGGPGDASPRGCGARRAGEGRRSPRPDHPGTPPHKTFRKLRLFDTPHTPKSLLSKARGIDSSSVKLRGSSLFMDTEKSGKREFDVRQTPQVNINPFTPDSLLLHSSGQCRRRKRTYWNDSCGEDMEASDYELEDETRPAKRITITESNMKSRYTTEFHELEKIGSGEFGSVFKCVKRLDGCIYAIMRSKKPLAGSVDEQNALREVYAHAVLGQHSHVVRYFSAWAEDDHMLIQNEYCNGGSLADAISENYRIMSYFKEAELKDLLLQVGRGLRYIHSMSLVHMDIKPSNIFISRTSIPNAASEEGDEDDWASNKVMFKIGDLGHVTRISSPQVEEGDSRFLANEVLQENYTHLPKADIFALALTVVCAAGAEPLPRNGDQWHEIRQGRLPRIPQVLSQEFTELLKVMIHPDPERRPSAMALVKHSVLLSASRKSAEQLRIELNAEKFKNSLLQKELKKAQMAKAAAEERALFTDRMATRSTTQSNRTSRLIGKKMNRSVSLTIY
Insulin prom up: insulin promoter activators in MIN6 cells, imaging, high-content screening, mouse beta cells. MIN6 insulin promoter-GFP reporter; hits give high values. z-score at 5 µM. actives 0.3% (n = 190,000). AID 1625, 2009;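 active means z-score above 3 at 5 µM with at least 500 cells counted in the well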
Autophagy HCS: autophagy modulators in MEF cells, primary screen, imaging, high-content, MEF GFP-LC3. MEF GFP-LC3 puncta imaging; test concentration mostly 10 µM. calls only at 10 µM (by protocol). actives 0.98% (n = 190,000);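 active means percentage of spot-positive cells more than 3 SD above its plate mean, without a fluorescence outlier flag or 80% toxicity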;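 further: spot-positive cell cutoff set from DMSO-treated cells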
MT stabilizer: microtubule stabilizers in HeLa cells, primary screen, imaging, high-content imaging; AID 2205, 2009; actives 0.83% (n = 200,000); HeLa tubulin immunostaining HCS, 24 h; share of cells brighter than vehicle mean+2SD; % tubulin-high responders, % at 10 µM;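 active means plate Z-score above 3 for both tubulin-high and condensed-nucleus cell shares, with cell loss under 80%, at 10 µM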;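 further: anti alpha tubulin signal scored within the nucleus-defined area of each cell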
Numbers without * were called inactive; i = inactive; ? = inconclusive; nt = not tested or not shown; + = active, no number. This is a sample that favours compounds with a hit; in the whole collection about 2.9% have one here.

SMILES	b-catenin transl	Wee1 stabilizer	Insulin prom up	Autophagy HCS	MT stabilizer
N#CCc1cc2ccc3cccc4ccc(c1)c2c34	2	22*	nt	nt	nt
CC(C)CC(=O)Nc1ccc(N2CCOCC2)cc1	0	1	0.84	i	2
CCc1ccc2c(c1)C(O)(CC(=O)c1cccs1)C(=O)N2 (stereo not given)	-1	9.8*	-0.07	i	3
O=S1(=O)C=C(Sc2nc3ccccc3s2)c2ccccc21	6	3	-0.19	+	3
CCCC1=Nc2cc(C(=O)NCCCOCC)ccc2Sc2ccccc21	105*	1	-1.1	i	15
O=C(Nc1cccc(Cl)c1N1CCCCC1)c1ccc2c(c1)OCCO2	nt	1	nt	i	3
CN(CC(=O)Nc1ccc(Cl)c(Cl)c1)Cc1nnc(-c2ccc(F)cc2)o1	0	2	-0.19	i	3
CN(C)C(=O)c1ccc(-c2cc(C(F)(F)F)n(C)n2)s1	0	-2	-0.21	nt	nt
O=[N+]([O-])c1ccc(C2Oc3ccccc3C3CC(c4ccccc4)=NN32)s1 (stereo not given)	-1	5	0.69	+	3
C=CCOC(=O)C1=C(C)NC(SC)=C(C#N)C1c1cccs1 (stereo not given)	39	-1	-0.07	i	38*
Cc1ccc(OCCNC(=O)C(=O)NCc2ccco2)cc1	38	0	0.33	i	17*
Clc1ccccc1-c1ccc(CN2CCN(c3ccccc3)CC2)o1	-17	0	nt	i	2
O=C(N/N=C/c1ccc(O)cc1)c1cc(C23CC4CC(CC(C4)C2)C3)[nH]n1	0	-4	-0.21	nt	nt
O=C(CCC(=O)Nc1nnc(C2CCCCC2)s1)NCc1ccccc1	1	1	-0.45	nt	nt
Cc1ccc(NC(=O)/C=C/c2ccco2)nc1	146*	9	-0.15	i	4
Cc1[nH]nc(SCC(=O)NC2CCCCC2)c1[N+](=O)[O-]	-2	1	-0.39	i	1
CC(C)c1ccc(/C=N/NC(=O)C(=O)NCCCN2CCOCC2)cc1	-2	-1	0.51	i	3
CC1CC(C)CN(C(=O)Cn2cc(C=O)c3ccccc32)C1 (stereo not given)	0	1	-0.72	i	3
CC(C(=O)NC1CCCC1)N(Cc1ccc2c(c1)OCO2)C(=O)c1snc(C(N)=O)c1N (stereo not given)	-3	1	-0.04	+	1
CCCCCOc1ccc(Br)cc1CSC(=N)N	89*	1	-1.6	i	14
Cc1ccc(NC(=O)NC2(C(=O)NCc3ccccc3)CCCCC2)cc1	-3	0	0.22	i	3
Cc1cc(C)cc(-n2c(C)cc(/C=N\NC(=O)COc3cccc4cccnc34)c2C)c1	-1	4	-0.23	i	2
CCOc1ccc(C(=O)N(CN2CCCC2=O)c2ccccc2)cc1	-3	13*	1.4	i	4
Cc1ccc2c(c1)C(O)(CC(=O)/C=C/C=C/c1ccccc1)C(=O)N2 (stereo not given)	-1	2	0.81	i	2
COC(=O)c1cccc(NC(=O)c2cccnc2C(=O)O)c1C	-1	2	1.1	i	3
SMILES	b-catenin transl	Wee1 stabilizer	Insulin prom up	Autophagy HCS	MT stabilizer
O=C(c1ccccc1)c1ccc(O)cc1O	0	0	nt	i	4
O=C1/C(=C/c2ccccc2)NC(=S)N1C(c1ccccc1)c1ccccc1	61*	-2	nt	+	36*
Cn1cccc1/C=C1\SC(=S)N(NC(=O)c2ccccc2)C1=O	0	9.0*	0.91	i	7
COc1ccc(-n2nnnc2/C=C/Nc2cc(C(F)(F)F)ccc2OC)cc1	1	3	0.38	nt	nt
COc1ccc(N2CCN(CCCNC(=O)CN3CCN(Cc4ccccc4C)C3=O)CC2)cc1	-2	-2	0.03	+	4
CC(=O)NC1=NN(C(C)=O)C(C)(c2ccco2)S1 (stereo not given)	0	-1	-0.97	i	2
COC(=O)C(Cc1cnc[nH]1)NC(=O)C1CCC(=O)N1 (stereo not given)	-7	-2	0.92	i	6
CCOc1ccc(C(=O)NCC(=O)OCC(=O)Nc2ccccc2OC)cc1	0	-2	0	i	1
CCC(=O)Nc1cc(C(=O)O)ccc1S(=O)(=O)c1ccc(C)cc1	-4	-2	0.59	i	2
COc1ccc(C[C@H]2CN3C(=NC[C@H]3Cc3ccccc3)N2CCNC(=O)c2ccc(C)c(Br)c2)cc1	63*	nt	0.03	nt	nt
COc1ccc2nc(SCC(=O)N3CCNC3=O)[nH]c2c1	0	9.0*	0.6	i	6
Cc1cc(C(=O)NCCc2ccccc2)ccc1[N+](=O)[O-]	-2	1	0.08	i	1
CNC(=O)CS(=O)CC(=O)Nc1cc(OCCOC)c(Cl)cc1Cl (stereo not given)	-1	8.9*	-0.57	i	5
CCOC(=O)c1c(-c2ccc(C)o2)csc1NC(=O)CSc1nnc(C)s1	-2	9	-0.63	i	3
O=[N+]([O-])c1ccc(N/N=C/c2sc(N3CCOCC3)nc2-c2ccccc2)c(S(=O)(=O)Nc2ccc(Cl)cc2)c1	2	2	?	+	24
CCOC(=O)N1CCN(C(=O)c2cc(S(=O)(=O)N3CCCC3)cn2C)CC1	-3	0	3*	i	2
Nc1nn(-c2ccccc2)c(N)c1N=Nc1cccc(F)c1	58*	9	-1.4	nt	nt
C/C(CC(=O)Nc1ccc2c(c1)OCO2)=N\NC(=O)C(c1ccccc1)c1ccccc1	-4	-2	0.08	i	3
Cc1cccc(NC(=S)NC(=O)/C=C/c2ccco2)c1	52*	6	1.2	+	22*
CC(=O)Nc1ccc(NC2=C/C(=N/S(=O)(=O)c3cccs3)c3ccccc3C2=O)cc1	?	-1	?	+	3
O=C(COc1ccc2c(c1)CCC2)N1CCN(c2cccc(C(F)(F)F)c2)CC1	2	6	-0.07	i	2
COCCOC(=O)c1[nH]c2c(c1C)C(=O)CC(c1cc(OC)ccc1OC)C2 (stereo not given)	1	6	-0.4	i	4
COC(=O)c1cc2ccsc2n1CC(=O)Nc1cc(Cl)ccc1OC	nt	-1	-0.22	i	30*
